Legend:
Format in all cases: physicochemical
[1] = Antioxidant activity assessed as DPPH radical scavenging activity measured as rate constant after 10 secs by UV-visible spectrophotometry; settings: 10 s
Procedure, shortened: (§1)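 DPPH radical decay, antioxidant at 1.67, 16.7 or 60.0 μM. After 10 s of mixing with DPPH, A517 was read at once and then every 15 s for 5 min. The second-order rate constant k and the plateau absorbance (t → ∞) came from curve-fitting absorbance vs time under global second-order kinetics.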

[2] = Antioxidant activity assessed as DPPH radical scavenging activity at 1.67 uM measured as absorbance (t -> infinity) after 10 secs by UV-visible spectrophotometry; settings: 10 s; procedure, shortened: as §1
[3] = Antioxidant activity assessed as DPPH radical scavenging activity at 16.7 uM measured as absorbance (t -> infinity) after 10 secs by UV-visible spectrophotometry; settings: 10 s; procedure, shortened: as §1
[4] = Antioxidant activity assessed as DPPH radical scavenging activity at 60 uM measured as absorbance (t -> infinity) after 10 secs by UV-visible spectrophotometry; settings: 10 s; procedure, shortened: as §1
[5] = Antioxidant activity assessed as hydroxyl radical scavenging activity at 1.5 uM by ESR spin trapping assay
Procedure, shortened: (§2)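 Hydroxyl radicals came from Fenton reaction (H2O2, EDTA, FeSO4 to start) with DMPO spin trap. Samples in ACN (stocks 0.03–0.3 mM) gave final 1.5, 2.5, 5.0 or 15.0 μM; ACN alone served as control. ESR signal was taken as the ratio of the DMPO adduct second-singlet amplitude to the TEMPO (2 μM, daily reference) first-singlet amplitude.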

[6] = Antioxidant activity assessed as hydroxyl radical scavenging activity at 2.5 uM by ESR spin trapping assay; procedure, shortened: as §2
[7] = Antioxidant activity assessed as hydroxyl radical scavenging activity at 5 uM by ESR spin trapping assay; procedure, shortened: as §2
[8] = Antioxidant activity assessed as hydroxyl radical scavenging activity at 15 uM by ESR spin trapping assay; procedure, shortened: as §2
[9] = Antioxidant activity assessed as superoxide anion radical scavenging activity at 40 uM measured as rate constant recorded every min for 7 mins by nitroblue tetrazolium assay (reference value: 0.188 +/- 0.001 /min)
Procedure, shortened: (§3)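 Superoxide came from hypoxanthine/xanthine oxidase (2 mM HPX, 0.56 U·mL−1 XOD stocks) with 0.34 mM NBT in 50 mM phosphate buffer pH 7.4. A560 was read every minute for 7 min. Pseudo-first-order rate constant k1 and final NBTH2 absorbance (t → ∞) came from curve-fitting absorbance vs time, with antioxidant at 40, 80 or 160 μM.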

[10] = Antioxidant activity assessed as superoxide anion radical scavenging activity at 80 uM measured as rate constant recorded every min for 7 mins by nitroblue tetrazolium assay (reference value: 0.188 +/- 0.001 /min); procedure, shortened: as §3
[11] = Antioxidant activity assessed as superoxide anion radical scavenging activity at 160 uM measured as rate constant recorded every min for 7 mins by nitroblue tetrazolium assay (reference value: 0.188 +/- 0.001 /min); procedure, shortened: as §3
[12] = Antioxidant activity assessed as superoxide anion radical scavenging activity at 40 uM measured as absorbance (t > infinity) recorded every min for 7 mins by nitroblue tetrazolium assay (reference value: 1.9 +/- 0.01); procedure, shortened: as §3
[13] = Antioxidant activity assessed as superoxide anion radical scavenging activity at 80 uM measured as absorbance (t > infinity) recorded every min for 7 mins by nitroblue tetrazolium assay (reference value: 1.9 +/- 0.01); procedure, shortened: as §3
[14] = Antioxidant activity assessed as superoxide anion radical scavenging activity at 160 uM measured as absorbance (t > infinity) recorded every min for 7 mins by nitroblue tetrazolium assay (reference value: 1.9 +/- 0.01); procedure, shortened: as §3
[15] = Antioxidant activity assessed as superoxide anion radical scavenging activity measured as rate constant recorded every min for 7 mins by nitroblue tetrazolium assay; procedure, shortened: as §3

K [1] | Activity [2] | Activity [3] | Activity [4] | Activity [5] | Activity [6] | Activity [7] | Activity [8] | K [9] | K [10] | K [11] | Activity [12] | Activity [13] | Activity [14] | Activity [15] | SMILES
120000 M⁻¹ s⁻¹ |  |  |  |  |  |  |  |  |  |  |  |  |  |  | Oc1cccc(O)c1O [PYROGALLOL]
14000 M⁻¹ s⁻¹ | 1.008 | 0.896 | 0.57 | 19% | 31% | 36% | 43% | 0.15 min⁻¹ | 0.15 min⁻¹ | 0.14 min⁻¹ | 1.9 | 1.72 | 1.6 |  | COC(=O)/C=C/c1ccc(O)c(OC)c1
12000 M⁻¹ s⁻¹ | 1.232 | 0.913 | 0.53 | 23% | 26% | 33% | 40% | 0.2 min⁻¹ | 0.14 min⁻¹ | 0.19 min⁻¹ | 1.27 | 1.4 | 1.03 |  | COc1cc(/C=C/C(=O)O)ccc1O [FERULATE]
12000 M⁻¹ s⁻¹ | 1.144 | 1.01 | 0.72 | 23% | 26% | 30% | 44% | 0.18 min⁻¹ | 0.11 min⁻¹ | 0.11 min⁻¹ | 1.68 | 1.76 | 1.78 | Dose-dependent effect | CC[C@H](/C=C/[C@@H](C)[C@H]1CC[C@H]2[C@@H]3CC=C4C[C@@H](OC(=O)/C=C/c5ccc(O)c(OC)c5)CC[C@]4(C)[C@H]3CC[C@]12C)C(C)C
15000 M⁻¹ s⁻¹ | 1.156 | 0.991 | 0.64 | 22% | 25% | 28% | 40% | 0.14 min⁻¹ | 0.21 min⁻¹ | 0.14 min⁻¹ | 1.85 | 1.35 | 1.47 |  | CC[C@H](CC[C@@H](C)[C@H]1CC[C@H]2[C@@H]3CC[C@H]4C[C@@H](OC(=O)/C=C/c5ccc(O)c(OC)c5)CC[C@]4(C)[C@H]3CC[C@]12C)C(C)C
12000 M⁻¹ s⁻¹ | 1.245 | 0.979 | 0.74 | 24% | 24% | 30% | 40% | 0.17 min⁻¹ | 0.11 min⁻¹ | 0.11 min⁻¹ | 1.76 | 1.71 | 1.82 | Dose-dependent effect | COc1cc(/C=C/C(=O)O[C@H]2CC[C@@]3(C)C(=CC[C@H]4[C@@H]5CC[C@H]([C@H](C)CCCC(C)C)[C@@]5(C)CC[C@@H]43)C2)ccc1O

Second part, the molecule before the results:

SMILES | K [1] | Activity [2] | Activity [3] | Activity [4] | Activity [5] | Activity [6] | Activity [7] | Activity [8] | K [9] | K [10] | K [11] | Activity [12] | Activity [13] | Activity [14] | Activity [15]
CCOC(=O)/C=C/c1ccc(O)c(OC)c1 [ETHYL FERULATE] | 13000 M⁻¹ s⁻¹ | 0.992 | 0.851 | 0.58 | 19% | 29% | 36% | 42% | 0.14 min⁻¹ | 0.16 min⁻¹ | 0.13 min⁻¹ | 1.9 | 1.7 | 1.6 | 
CC[C@H](CC[C@@H](C)[C@H]1CC[C@H]2[C@@H]3CC=C4C[C@@H](OC(=O)/C=C/c5ccc(O)c(OC)c5)CC[C@]4(C)[C@H]3CC[C@]12C)C(C)C | 13000 M⁻¹ s⁻¹ | 1.298 | 0.944 | 0.64 | 20% | 24% | 31% | 43% | 0.19 min⁻¹ | 0.19 min⁻¹ | 0.13 min⁻¹ | 1.64 | 1.38 | 1.16 | Dose-dependent effect
COc1cc(/C=C/C(=O)O[C@H]2CC[C@@]3(C)C(=CC[C@H]4[C@@H]5CC[C@H]([C@H](C)CC[C@@H](C)C(C)C)[C@@]5(C)CC[C@@H]43)C2)ccc1O | 13000 M⁻¹ s⁻¹ | 1.273 | 1.045 | 0.7 | 21% | 25% | 29% | 39% | 0.17 min⁻¹ | 0.18 min⁻¹ | 0.13 min⁻¹ | 1.65 | 1.4 | 1.19 | Dose-dependent effect
COc1cc(/C=C/C(=O)O[C@H]2CC[C@@]3(C)[C@@H](CC[C@@H]4[C@@H]3CC[C@]3(C)[C@@H]([C@H](C)CC[C@@H](C)C(C)C)CC[C@@H]43)C2)ccc1O | 18000 M⁻¹ s⁻¹ | 1.198 | 1.091 | 0.79 | 23% | 27% | 34% | 43% | 0.13 min⁻¹ | 0.19 min⁻¹ | 0.13 min⁻¹ | 1.89 | 1.47 | 1.57 | 
